What all share (type): functional
The nature of experiment [1]: Growth inhibition of human OVCAR3 cells at 10 uM after 48 hrs by sulforhodamine B assay. To be noted: OVCAR-3, 48 h, read-out: GI. An outline of the steps: (§1)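 Run at NCI on the 60-line panel. Cells grown in RPMI 1640 with 5% FBS and 2 mM L-glutamine, plated at 5000–40,000 cells/well by doubling time, and held 24 h at 37 °C before dosing. Drug (DMSO stock) given at a single final 10 µM in triplicate wells for 48 h. Adherent cells fixed with cold TCA (10% final), suspension cells with 16% TCA. SRB stain read at 515 nm. Percent growth from Tz, C and Ti.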

Another experiment deals with 786-0. Briefly: Growth inhibition of human 786-0 cells at 10 uM after 48 hrs by sulforhodamine B assay. Particulars: 786-0, 48 h, read-out: GI. In outline: as §1
A further experiment deals with NCI-H226. Briefly: Growth inhibition of human NCI-H226 cells at 10 uM after 48 hrs by sulforhodamine B assay. To be noted: NCI-H226, 48 h, read-out: GI. An outline of the steps:
as §1

A short description of experiment [2]: Growth inhibition of human BT549 cells at 10 uM after 48 hrs by sulforhodamine B assay. To be noted: BT-549, 48 h, read-out: GI. An outline of the steps:
as §1
(Sulforhodamine B stains cellular protein and so reports cell mass.)

Experiment [3] in a line: Growth inhibition of human RXF393 cells at 10 uM after 48 hrs by sulforhodamine B assay. To be noted: RXF 393, 48 h, read-out: GI. In outline:
as §1

Experiment [4] in a line: Growth inhibition of human HCC2998 cells at 10 uM after 48 hrs by sulforhodamine B assay. Particulars: HCC 2998, 48 h, read-out: GI. An outline of the steps: as §1
Experiment [5] is described as follows: Growth inhibition of human SW620 cells at 10 uM after 48 hrs by sulforhodamine B assay. Particulars: SW-620, 48 h, read-out: GI. An outline of the steps:
(§2)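 NCI-60 panel, adherent cells grown in RPMI 1640 with 5% FBS and 2 mM L-glutamine, plated at 5000–40,000 cells/well and preincubated 24 h at 37 °C, 5% CO2. 10 µM final compound from DMSO stock, triplicate wells, 48 h. Fixed with cold TCA (10% final, 60 min, 4 °C) and stained with 0.4% SRB. Absorbance read at 515 nm; growth calculated against time-zero and control wells.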

Experiment [6] is described as follows: Growth inhibition of human MOLT4 cells at 10 uM after 48 hrs by sulforhodamine B assay. To be noted: MOLT-4, 48 h, read-out: GI. In outline:
as §1

Experiment [7] can be described thus: Growth inhibition of human HCT116 cells at 10 uM after 48 hrs by sulforhodamine B assay. To be noted: HCT-116, 48 h, read-out: GI. In outline:
as §1

A further experiment deals with Malme-3M. Briefly: Growth inhibition of human MALME-3M cells at 10 uM after 48 hrs by sulforhodamine B assay. To be noted: read-out: GI. In outline: as §1
The nature of experiment [8]: Growth inhibition of human UACC62 cells at 10 uM after 48 hrs by sulforhodamine B assay. To be noted: UACC-62, 48 h, read-out: GI. In outline: as §2
The nature of experiment [9]: Growth inhibition of human SF268 cells at 10 uM after 48 hrs by sulforhodamine B assay. To be noted: SF-268, 48 h, read-out: GI. In outline:
as §1

Experiment [10] in a line: Growth inhibition of human COLO205 cells at 10 uM after 48 hrs by sulforhodamine B assay. Particulars: COLO 205, 48 h, read-out: GI. In outline: as §1
The nature of experiment [11]: Growth inhibition of human IGROV1 cells at 10 uM after 48 hrs by sulforhodamine B assay. Particulars: IGROV-1, 48 h, read-out: GI. An outline of the steps: as §1
Experiment [12] can be described thus: Growth inhibition of human HOP92 cells at 10 uM after 48 hrs by sulforhodamine B assay. To be noted: HOP-92, 48 h, read-out: GI. An outline of the steps: as §1
In the next experiment the test system is ACHN. Briefly: Growth inhibition of human ACHN cells at 10 uM after 48 hrs by sulforhodamine B assay. Particulars: read-out: GI. An outline of the steps:
as §1

The test system of another experiment is U-251. Description: Growth inhibition of human U251 cells at 10 uM after 48 hrs by sulforhodamine B assay. Particulars: U-251, 48 h, read-out: GI. An outline of the steps: as §2
For a further experiment, the system named is SR. Description: Growth inhibition of human SR cells at 10 uM after 48 hrs by sulforhodamine B assay. To be noted: read-out: GI. An outline of the steps:
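NCI-60 screen. Cells were grown in RPMI 1640 with 5% FBS and 2 mM L-glutamine, plated at 5000–40,000 cells/well and held 24 h at 37 °C, 5% CO2. Single 10 µM final dose from DMSO stock, triplicate wells, 48 h. Settled cells were fixed with 80% TCA (16% final) and stained with 0.4% SRB. Dye was solubilized in 10 mM Tris and read at 515 nm. Growth was calculated against time-zero and untreated wells.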

For another experiment, the system named is SK-MEL-5. Briefly: Growth inhibition of human SK-MEL-5 cells at 10 uM after 48 hrs by sulforhodamine B assay. To be noted: SK-MEL-5, 48 h, read-out: GI. An outline of the steps:
as §1

Experiment [13] is described as follows: Growth inhibition of human HCT15 cells at 10 uM after 48 hrs by sulforhodamine B assay. Particulars: HCT-15, 48 h, read-out: GI. An outline of the steps: as §1
A short description of experiment [14]: Growth inhibition of human SKOV3 cells at 10 uM after 48 hrs by sulforhodamine B assay. To be noted: SK-OV-3, 48 h, read-out: GI. In outline: as §1

SMILES strings stand for the structures. Some results are limits rather than exact numbers.

This passage reports inhibition of growth results from ChEMBL document CHEMBL3779892, “Increasing the binding affinity of VEGFR-2 inhibitors by extending their hydrophobic interaction with the active site: Design, synthesis and biological evaluation of 1-substituted-4-(4-methoxybenzyl)phthalazine derivatives” (Eur J Med Chem, 2016).

As for `COc1ccc(Cc2nnc(Nc3ccc(Cl)c(C(F)(F)F)c3)c3ccccc23)cc1`, the inhibition of growth at 10 µM was 59% in experiment [1]; 41% in the experiment with 786-0; 43% in the experiment with NCI-H226; below 30% in experiment [2]; 33% in experiment [3]; 42% in experiment [4]. In addition, the inhibition of growth at 10 µM in [5] was below 30%; in experiment [6] it was 69%; in [7] it was 73%; in the experiment with Malme-3M, below 30%; in experiment [8], 41%; in [9], below 30%. For the same compound, the inhibition of growth at 10 µM is below 30% in [10]; 32% in experiment [11]; 58% in experiment [12]; 45% in the experiment on ACHN; 59% in the experiment with U-251; 43% in the experiment on SR. Also, the inhibition of growth at 10 µM was below 30% in the experiment on SK-MEL-5, 58% in experiment [13] and below 30% in experiment [14].
In the case of `COc1ccc(Cc2nnc(Nc3ccccc3)c3ccccc23)cc1`, the inhibition of growth at 10 µM (in experiment [1]; in the experiment with 786-0; with NCI-H226; in experiment [2]; in experiment [3]; in [4]) was below 30% throughout. For the same compound, the inhibition of growth at 10 µM in [5] was below 30%; in experiment [6], below 30%; in [7], below 30%; in the experiment on Malme-3M it was below 30%; in [8], below 31%; in experiment [9], below 30%. For the same compound, the inhibition of growth at 10 µM in experiment [10] is below 30%; in experiment [11], below 30%; in experiment [12] it was 49%; with ACHN, below 30%; with U-251, below 30%; in the experiment on SR it was 30%. Moreover, the inhibition of growth at 10 µM (with SK-MEL-5; in experiment [13]; in [14]) was below 30% each time.
`COc1ccc(Cc2nnc(Nc3cccc(C(F)(F)F)c3)c3ccccc23)cc1`: the inhibition of growth at 10 µM in [1] was 48%; in the experiment on 786-0, 33%; in the experiment with NCI-H226, 40%; in experiment [2], below 30%; in experiment [3], 34%; in experiment [4], 31%. Besides, the inhibition of growth at 10 µM in [5] was below 30%; in experiment [6], 60%; in [7] it was 56%; in the experiment with Malme-3M, below 30%; in experiment [8] it was 42%; in [9], below 30%. For the same compound, the inhibition of growth at 10 µM in experiment [10] was below 30%; in experiment [11], 37%; in experiment [12], 63%; in the experiment on ACHN, 31%; with U-251, 44%; in the experiment on SR, 52%. The inhibition of growth at 10 µM with SK-MEL-5 is below 30%; in [13], 41%; in experiment [14], below 30%.
With `COc1ccc(Cc2nnc(Nc3ccc(Cl)cc3)c3ccccc23)cc1`, the inhibition of growth at 10 µM was 40% in experiment [1]; 43% with 786-0; 34% with NCI-H226; below 30% in experiment [2]; 32% in experiment [3]; below 30% in [4]. For the same compound, the inhibition of growth at 10 µM in experiment [5] is below 30%; in [6], 48%; in experiment [7], 66%; with Malme-3M it was below 30%; in [8], 60%; in experiment [9], below 30%. Moreover, the inhibition of growth at 10 µM in experiment [10] is below 30%; in experiment [11], 36%; in experiment [12] it was 76%; in the experiment with ACHN, 47%; with U-251, 38%; in the experiment on SR, 54%. The inhibition of growth at 10 µM with SK-MEL-5 was 35%; in experiment [13], 33%; in experiment [14], below 30%.
`COc1ccc(Cc2nnc(Nc3cccc(Cl)c3)c3ccccc23)cc1`: the inhibition of growth at 10 µM in experiment [1] was 34%; in the experiment with 786-0, below 30%; in the experiment with NCI-H226, 35%; in experiment [2] it was below 30%; in [3], below 30%; in [4] it was below 30%. Besides, the inhibition of growth at 10 µM in experiment [5] is below 30%; in [6] it was 37%; in experiment [7] it was 49%; in the experiment with Malme-3M it was below 30%; in experiment [8], 39%; in experiment [9], below 30%. Further, the inhibition of growth at 10 µM in experiment [10] was below 30%; in experiment [11], below 30%; in experiment [12], 63%; in the experiment with ACHN, 31%; in the experiment on U-251, 34%; with SR, 43%. Further, the inhibition of growth at 10 µM with SK-MEL-5 is below 30%; in experiment [13], 33%; in experiment [14], below 30%.
With `COc1ccc(Cc2nnc(Nc3ccc(C#N)cc3)c3ccccc23)cc1`, the inhibition of growth at 10 µM (in experiment [1]; with 786-0; with NCI-H226; in [2]; in experiment [3]; in [4]) was below 30% in each case. The inhibition of growth at 10 µM (in experiment [5]; in experiment [6]; in [7]; in the experiment with Malme-3M; in experiment [8]; in [9]) was below 30% in each case. The inhibition of growth at 10 µM in experiment [10] was below 30%; in experiment [11], below 30%; in experiment [12], 36%; with ACHN, below 30%; in the experiment on U-251 it was below 30%; in the experiment on SR it was below 30%. Besides, the inhibition of growth at 10 µM (in the experiment on SK-MEL-5; in [13]; in experiment [14]) was below 30% in each case.
